The values below come from ChEMBL document CHEMBL1136635, “Modification of the N-terminus of peptidomimetic protein tyrosine phosphatase 1B (PTP1B) inhibitors: identification of analogues with cellular activity” (Bioorg Med Chem Lett, 2003).

Assay [1] is described as follows: Uptake of 2-DOG (2-deoxyglucose) into L6 myocytes in the presence of half-maximal concentration of insulin at 100 uM. It counts as functional, Rattus norvegicus. The procedure, abridged: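 L6 myotubes are exposed to compound at 100 µM with 10 nM insulin, a dose eliciting about 50% of maximal uptake. The initial rate of 2-[3H]deoxyglucose uptake is measured, with L-[14C]glucose marking extracellular space, and normalized to recovered lysate protein. Net insulin-dependent transport with inhibitor is expressed as a percent of that without inhibitor.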

In assay [2] the target is T1, Tyrosine-protein phosphatase non-receptor type 1 (Homo sapiens) (UniProt P18031).
T1 sequence (whole entry): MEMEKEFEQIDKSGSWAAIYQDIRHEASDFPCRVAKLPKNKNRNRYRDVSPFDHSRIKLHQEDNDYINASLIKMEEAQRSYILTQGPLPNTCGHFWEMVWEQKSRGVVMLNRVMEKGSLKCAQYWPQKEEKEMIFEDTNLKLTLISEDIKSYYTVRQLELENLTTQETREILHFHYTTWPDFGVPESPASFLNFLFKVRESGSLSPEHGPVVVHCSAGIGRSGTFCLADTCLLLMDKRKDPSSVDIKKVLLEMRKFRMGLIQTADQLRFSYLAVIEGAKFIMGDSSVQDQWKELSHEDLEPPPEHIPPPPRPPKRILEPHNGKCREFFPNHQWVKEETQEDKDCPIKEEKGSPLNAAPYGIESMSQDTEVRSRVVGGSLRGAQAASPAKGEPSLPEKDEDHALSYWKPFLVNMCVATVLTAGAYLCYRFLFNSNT
In words: Inhibitory activity against human protein tyrosine phosphatase 1B (PTP1B) at a concentration of 10 uM. The method, boiled down: (§1)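 Purified recombinant human enzyme constructs; PTP1B is a C-terminally truncated soluble form, tested alongside LAR and SHP-2. Activity is read as the initial rate of p-nitrophenyl phosphate (pNPP) hydrolysis and reported as percent inhibition. PTP1B is tested at 100, 10 and 1 µM, or 10 and 1 µM in the salicylate series; LAR and SHP-2 at 100 µM.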

The target in assay [3] is T1, Tyrosine-protein phosphatase non-receptor type 1 (Homo sapiens). The experiment in a line: Inhibitory activity against human protein tyrosine phosphatase 1B (PTP1B) at a concentration of 1 uM. The procedure, abridged:
as §1

The target is the same in assay [4]. The experiment in a line: Inhibitory activity against human protein tyrosine phosphatase 1B (PTP1B) at a concentration of 100 uM. The method, boiled down: as §1
Assay [5] addresses T2, Tyrosine-protein phosphatase non-receptor type 11 (Homo sapiens) (UniProt Q06124).
T2 sequence (whole entry): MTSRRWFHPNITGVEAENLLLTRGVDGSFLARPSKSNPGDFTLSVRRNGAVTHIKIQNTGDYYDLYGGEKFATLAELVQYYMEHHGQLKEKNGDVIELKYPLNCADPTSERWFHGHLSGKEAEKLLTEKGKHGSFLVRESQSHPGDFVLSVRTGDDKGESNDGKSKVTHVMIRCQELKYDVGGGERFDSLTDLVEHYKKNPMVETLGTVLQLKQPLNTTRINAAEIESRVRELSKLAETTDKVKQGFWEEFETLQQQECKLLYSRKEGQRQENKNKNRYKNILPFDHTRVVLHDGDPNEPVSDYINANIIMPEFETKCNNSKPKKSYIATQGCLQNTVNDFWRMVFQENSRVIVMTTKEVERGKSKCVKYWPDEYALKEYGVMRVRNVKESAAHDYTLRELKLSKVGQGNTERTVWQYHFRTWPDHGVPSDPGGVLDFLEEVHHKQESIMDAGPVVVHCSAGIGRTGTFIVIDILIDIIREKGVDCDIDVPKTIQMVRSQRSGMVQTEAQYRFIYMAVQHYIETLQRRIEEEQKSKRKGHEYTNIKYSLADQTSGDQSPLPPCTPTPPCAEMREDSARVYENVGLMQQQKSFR
In words: Inhibition of recombinant human phosphatase (SHP-2) at a concentration of 100 uM. The procedure, abridged:
as §1

Assay [6] has as its target Receptor-type tyrosine-protein phosphatase F (Homo sapiens) (UniProt P10586). The experiment in a line: Inhibitory activity against phosphatase (LAR) at a concentration of 100 uM. The procedure, abridged: as §1

Sequence of Receptor-type tyrosine-protein phosphatase F (Homo sapiens) (P10586 whole entry): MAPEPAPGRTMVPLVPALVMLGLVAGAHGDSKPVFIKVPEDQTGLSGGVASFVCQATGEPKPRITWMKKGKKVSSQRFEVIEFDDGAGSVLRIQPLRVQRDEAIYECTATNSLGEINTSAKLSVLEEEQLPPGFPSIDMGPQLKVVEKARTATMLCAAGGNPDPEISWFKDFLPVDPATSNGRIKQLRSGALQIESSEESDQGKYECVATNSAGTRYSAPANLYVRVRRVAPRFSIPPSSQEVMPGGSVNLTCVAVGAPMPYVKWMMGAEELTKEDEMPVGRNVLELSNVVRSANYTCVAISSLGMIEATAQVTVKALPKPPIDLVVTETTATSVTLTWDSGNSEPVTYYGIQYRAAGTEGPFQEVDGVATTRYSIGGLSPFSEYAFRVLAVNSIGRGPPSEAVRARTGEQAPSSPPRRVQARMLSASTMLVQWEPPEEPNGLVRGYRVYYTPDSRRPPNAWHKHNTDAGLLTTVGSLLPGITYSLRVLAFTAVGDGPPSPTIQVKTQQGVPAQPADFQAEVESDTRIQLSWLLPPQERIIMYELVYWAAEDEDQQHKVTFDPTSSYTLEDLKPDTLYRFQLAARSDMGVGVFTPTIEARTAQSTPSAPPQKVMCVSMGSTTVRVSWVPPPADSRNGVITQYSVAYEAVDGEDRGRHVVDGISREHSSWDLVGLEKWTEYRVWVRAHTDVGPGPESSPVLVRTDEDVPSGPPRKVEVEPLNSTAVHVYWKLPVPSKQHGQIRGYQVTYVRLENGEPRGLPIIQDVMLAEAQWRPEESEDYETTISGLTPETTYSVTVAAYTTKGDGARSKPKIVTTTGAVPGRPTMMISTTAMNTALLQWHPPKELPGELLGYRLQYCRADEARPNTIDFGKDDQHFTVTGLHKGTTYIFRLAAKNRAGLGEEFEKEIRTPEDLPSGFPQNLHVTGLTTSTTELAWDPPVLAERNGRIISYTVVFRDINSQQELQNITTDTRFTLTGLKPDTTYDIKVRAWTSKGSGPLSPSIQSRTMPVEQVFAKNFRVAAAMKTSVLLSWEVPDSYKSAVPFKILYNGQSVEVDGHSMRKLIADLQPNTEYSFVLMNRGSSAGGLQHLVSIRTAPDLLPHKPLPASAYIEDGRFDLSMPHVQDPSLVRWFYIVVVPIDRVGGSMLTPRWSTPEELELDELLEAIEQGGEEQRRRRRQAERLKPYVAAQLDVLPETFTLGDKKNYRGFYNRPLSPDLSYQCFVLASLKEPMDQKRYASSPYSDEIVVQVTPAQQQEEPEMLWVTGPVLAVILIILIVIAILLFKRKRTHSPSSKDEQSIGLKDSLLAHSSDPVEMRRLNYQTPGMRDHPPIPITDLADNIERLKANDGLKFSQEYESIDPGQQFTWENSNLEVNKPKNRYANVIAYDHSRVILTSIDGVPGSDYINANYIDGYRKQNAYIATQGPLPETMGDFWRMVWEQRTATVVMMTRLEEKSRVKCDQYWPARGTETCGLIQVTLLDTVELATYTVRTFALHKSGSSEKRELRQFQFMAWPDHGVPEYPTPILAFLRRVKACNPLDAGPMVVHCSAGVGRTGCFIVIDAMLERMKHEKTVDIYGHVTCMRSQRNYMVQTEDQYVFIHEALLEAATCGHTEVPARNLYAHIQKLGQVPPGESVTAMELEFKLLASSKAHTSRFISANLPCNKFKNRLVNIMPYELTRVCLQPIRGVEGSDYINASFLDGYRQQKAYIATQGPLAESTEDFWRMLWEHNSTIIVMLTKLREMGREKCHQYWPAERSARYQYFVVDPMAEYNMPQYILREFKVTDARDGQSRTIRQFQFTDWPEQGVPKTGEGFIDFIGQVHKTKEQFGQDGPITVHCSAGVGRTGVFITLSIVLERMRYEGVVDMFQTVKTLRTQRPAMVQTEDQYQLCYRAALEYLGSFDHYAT

What is called inhibition is the drop in the measured response relative to a control, in per cent. Turning to `CCCCCNC(=O)[C@H](Cc1ccc(OC(C(=O)O)C(=O)O)cc1)NC(=O)[C@H](Cc1ccccc1)NC(=O)NC(C)(C)C`, the “Control Uptake” value in assay [1] amounted to 93%. Further, the inhibition came out at 40% in assay [2]; 9% in assay [3]; 86% in assay [4]; 6% in assay [5]; 21% in assay [6].
Turning to `CCCCCNC(=O)[C@H](Cc1ccc(OC(C(=O)O)C(=O)O)cc1)NC(=O)[C@H](CC(C)C)NC(=O)OC(C)(C)C`, the “Control Uptake” value in assay [1] is reported as 84%. Further, the inhibition worked out at 24% in assay [2]; 4% in assay [3]; 76% in assay [4]; 5% in assay [5]; 3% in assay [6].
Consider `CCCCCNC(=O)[C@H](Cc1ccc(OCC(=O)O)c(C(=O)O)c1)NC(=O)[C@H](Cc1ccccc1)NC(=O)Cc1ccc(C)cc1`, for which, in assay [1], the “Control Uptake” value came out at 77%. Besides, the inhibition amounted to 85% in assay [2], 39% in assay [3], 20% in assay [5] and 6% in assay [6].
In the same order, the values of `CCCCCNC(=O)[C@H](Cc1ccc(OCC(=O)O)c(C(=O)O)c1)NC(=O)[C@H](Cc1ccccc1)NC(=O)Cc1ccccc1` are 73%, 87%, 45%, 18% and 0%.
For `CCCCCNC(=O)[C@H](Cc1ccc(OCC(=O)O)c(C(=O)O)c1)NC(=O)[C@H](Cc1ccccc1)NC(=O)CCOC` the same measures were 89%, 83%, 37%, 2% and 0%.
For `CCCCCNC(=O)[C@H](Cc1ccc(OCC(=O)O)c(C(=O)O)c1)NC(=O)[C@H](Cc1ccccc1)NC(=O)CCNC(=O)OC(C)(C)C` the same measures were 88%, 75%, 19%, 19% and 0%.
For `CCCCCNC(=O)[C@H](Cc1ccc(OCC(=O)O)c(C(=O)O)c1)NC(=O)[C@H](Cc1ccccc1)NC(=O)CSc1nc[nH]n1`, the “Control Uptake” value in assay [1] was determined as 80%. The inhibition worked out at 82% in assay [2], 36% in assay [3], 6% in assay [5] and 0% in assay [6].
As for `CCCCCNC(=O)[C@H](Cc1ccc(OCC(=O)O)c(C(=O)O)c1)NC(=O)[C@H](Cc1ccccc1)NC(=O)CCCc1ccccc1`, in assay [1], the “Control Uptake” value is recorded as 73%. Besides, the inhibition in assay [2] was determined as 70%; in assay [3], 19%; in assay [5] it was 17%; in assay [6], 0%.
In the same order, the values of `CCCCCNC(=O)[C@H](Cc1ccc(OCC(=O)O)c(C(=O)O)c1)NC(=O)[C@H](Cc1ccccn1)NC(=O)OC(C)(C)C` are 106%, 50%, 10%, 1% and 2%.
With `CCCCCNC(=O)[C@H](Cc1ccc(OCC(=O)O)c(C(=O)O)c1)NC(=O)[C@H](CO)NC(=O)OC(C)(C)C`, the “Control Uptake” value in assay [1] came out at 84%. Besides, the inhibition in assay [2] was 41%; in assay [3], 11%; in assay [5] it was 4%; in assay [6] it was 1%.
In the same order, the values of `CCCCCNC(=O)[C@H](Cc1ccc(OCC(=O)O)c(C(=O)O)c1)NC(=O)[C@H](Cc1ccccc1)NC(=O)CSc1c[nH]nn1` are 86%, 88%, 49%, 5% and 0%.
Consider `CCCCCNC(=O)[C@H](Cc1ccc(OCC(=O)O)c(C(=O)O)c1)NC(=O)[C@H](Cc1ccccc1)NC(=O)C[S+]([O-])c1nc[nH]n1` (some centres not stated), for which the “Control Uptake” value in assay [1] came out at 92%. Besides, the inhibition stood at 85% in assay [2], 40% in assay [3], 17% in assay [5] and 0% in assay [6].
